Data reported in ChEMBL document CHEMBL2346607, “Borrelidin analogues with antimalarial activity: design, synthesis and biological evaluation against Plasmodium falciparum parasites” (Bioorg Med Chem Lett, 2013).
Values after ≈ are worked out from the molar mass of the structure shown.

Tests used:
[1] = Selectivity index, ratio of IC50 for human […] cells to IC50 for Plasmodium falciparum FCR-3; format: toxicity, cell-based; conditions: […] cells (cytotoxicity) versus Plasmodium falciparum FCR-3, read-out: Ratio IC50
In short: (§1)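 SI is the MRC-5 cytotoxicity IC50 (ng/mL) divided by the antimalarial IC50 (ng/mL) against the FCR3 or K1 strain. Both IC50s come from the same in vitro test series.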

[2] = Selectivity index, ratio of IC50 for human […] cells to IC50 for Plasmodium falciparum K1; format: toxicity, cell-based; conditions: MCR5 cells (cytotoxicity) versus Plasmodium falciparum K1, read-out: Ratio IC50; in short: as §1
[3] = Cytotoxicity against human […] cells after 7 days by MTT assay; format: cell-based; conditions: 168 h
In short: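 Cytotoxicity was tested on MRC-5, a human diploid embryonic cell line. The value is reported as an IC50 in ng/mL.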

[4] = test system: Plasmodium falciparum; assay: Antimalarial activity against Plasmodium falciparum K1 infected in human erythrocytes after 72 hrs by lactate dehydrogenase assay; format: functional, organism-based; conditions: K1, 72 h
In short: (§2)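 In vitro assay against the P. falciparum strains K1 (drug-resistant) and FCR3 (drug-sensitive). The value is reported as an IC50 in ng/mL.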

[5] = test system: Plasmodium falciparum; assay: Antimalarial activity against Plasmodium falciparum FCR-3 infected in human erythrocytes after 72 hrs by lactate dehydrogenase assay; format: functional, cell-based; conditions: FCR-3/Gambia; in short: as §2

SMILES | IC50 [4] [ng/mL] | IC50 [5] [ng/mL] | selectivity ratio [1] | selectivity ratio [2] | IC50 [3] [µg/mL]
C[C@@H]1C[C@H](C)C[C@H](C)[C@@H](O)CC(=O)O[C@H]([C@@H]2CCC[C@H]2C(=O)OCc2cn(CSc3ccccc3)nn2)C/C=C/C=C(/C#N)[C@H](O)[C@@H](C)C1 | 0.031 (≈ 4.47e-05 µM) | 0.85 (≈ 0.00123 µM) | 19800 | 542000 | 16.8 (≈ 24.2 µM)
C[C@@H]1C[C@H](C)C[C@H](C)[C@@H](O)CC(=O)O[C@H]([C@@H]2CCC[C@H]2C(=O)OCc2cn(-c3ccc(C(=O)O)cc3)nn2)C/C=C/C=C(/C#N)[C@H](O)[C@@H](C)C1 | 37.8 (≈ 0.0547 µM) | 48.5 (≈ 0.0702 µM) | 209 | 267 | 10.1 (≈ 14.6 µM)
C[C@@H]1C[C@H](C)C[C@H](C)[C@@H](O)CC(=O)O[C@H]([C@@H]2CCC[C@H]2C(=O)OCc2cn(-c3cccnc3)nn2)C/C=C/C=C(/C#N)[C@H](O)[C@@H](C)C1 | 2.9 (≈ 0.00448 µM) | 4.8 (≈ 0.00741 µM) | 86 | 143 | 0.41 (≈ 0.633 µM)
C[C@@H]1C[C@H](C)C[C@H](C)[C@@H](O)CC(=O)O[C@H]([C@@H]2CCC[C@H]2C(=O)OCc2cn(-c3cnc4ccccc4c3)nn2)C/C=C/C=C(/C#N)[C@H](O)[C@@H](C)C1 | 0.067 (≈ 9.6e-05 µM) | 0.079 (≈ 0.000113 µM) | 13400 | 15600 | 1.05 (≈ 1.5 µM)
C#CCOC(=O)[C@@H]1CCC[C@H]1[C@@H]1C/C=C/C=C(/C#N)[C@H](O)[C@@H](C)C[C@H](C)C[C@H](C)C[C@H](C)[C@@H](O)CC(=O)O1 | 2.6 (≈ 0.00493 µM) | 5 (≈ 0.00948 µM) | 240 | 462 | 1.2 (≈ 2.27 µM)
C[C@@H]1C[C@H](C)C[C@H](C)[C@@H](O)CC(=O)O[C@H]([C@@H]2CCC[C@H]2C(=O)OCCN(C)C)C/C=C/C=C(/C#N)[C@H](O)[C@@H](C)C1 | 0.31 (≈ 0.000553 µM) | 0.24 (≈ 0.000428 µM) | 750 | 581 | 0.18 (≈ 0.321 µM)
C[C@@H]1C[C@H](C)C[C@H](C)[C@@H](O)CC(=O)O[C@H]([C@@H]2CCC[C@H]2C(=O)OCCN2CCOCC2)C/C=C/C=C(/C#N)[C@H](O)[C@@H](C)C1 | 0.62 (≈ 0.00103 µM) | 0.43 (≈ 0.000713 µM) | 604 | 419 | 0.26 (≈ 0.431 µM)
C[C@@H]1C[C@H](C)C[C@H](C)[C@@H](O)CC(=O)O[C@H]([C@@H]2CCC[C@H]2C(=O)NCC(=O)O)C/C=C/C=C(/C#N)[C@H](O)[C@@H](C)C1 | 21 (≈ 0.0384 µM) | 31 (≈ 0.0567 µM) | 1900 | 2850 | 58.9 (≈ 108 µM)
C[C@@H]1C[C@H](C)C[C@H](C)[C@@H](O)CC(=O)O[C@H]([C@@H]2CCC[C@H]2C(=O)N[C@@H](Cc2ccc(O)cc2)C(=O)O)C/C=C/C=C(/C#N)[C@H](O)[C@@H](C)C1 | 163 (≈ 0.25 µM) | 170 (≈ 0.26 µM) | 197 | 206 | 33.4 (≈ 51.2 µM)
CC(=O)O[C@H]1CC(=O)O[C@H]([C@@H]2CCC[C@H]2C(=O)O)C/C=C/C=C(/C#N)[C@H](OC(C)=O)[C@@H](C)C[C@H](C)C[C@H](C)C[C@@H]1C | 107 (≈ 0.186 µM) | 120 (≈ 0.209 µM) | 464 | 522 | 55.7 (≈ 97.1 µM)
COC(=O)[C@@H]1CCC[C@H]1[C@@H]1C/C=C/C=C(/C#N)[C@H](O)[C@@H](C)C[C@H](C)C[C@H](C)C[C@H](C)[C@@H](O)CC(=O)O1 | 10 (≈ 0.0199 µM) | 10 (≈ 0.0199 µM) | 1460 | 1460 | 14.6 (≈ 29 µM)
CCOC(=O)[C@@H]1CCC[C@H]1[C@@H]1C/C=C/C=C(/C#N)[C@H](O)[C@@H](C)C[C@H](C)C[C@H](C)C[C@H](C)[C@@H](O)CC(=O)O1 | 67.8 (≈ 0.131 µM) | 23.3 (≈ 0.045 µM) | 939 | 323 | 21.9 (≈ 42.3 µM)
CCCOC(=O)[C@@H]1CCC[C@H]1[C@@H]1C/C=C/C=C(/C#N)[C@H](O)[C@@H](C)C[C@H](C)C[C@H](C)C[C@H](C)[C@@H](O)CC(=O)O1 | 90.4 (≈ 0.17 µM) | 78.8 (≈ 0.148 µM) | 232 | 202 | 18.2 (≈ 34.2 µM)
C[C@@H]1C[C@H](C)C[C@H](C)[C@@H](O)CC(=O)O[C@H]([C@@H]2CCC[C@H]2C(=O)OCc2ccccc2)C/C=C/C=C(/C#N)[C@H](O)[C@@H](C)C1 | 24.6 (≈ 0.0424 µM) | 20.5 (≈ 0.0354 µM) | 198 | 165 | 4.05 (≈ 6.99 µM)
C[C@@H]1CC[C@H]2[C@@H](C)C(=O)O[C@@H]3O[C@@]4(C)CC[C@@H]1[C@]32OO4 [ARTEMISININ] | – | – | 7530 | 7530 | 45.2 (≈ 160 µM)
C[C@@H]1C[C@H](C)C[C@H](C)[C@@H](O)CC(=O)O[C@H]([C@@H]2CCC[C@H]2C(=O)O)C/C=C/C=C(/C#N)[C@H](O)[C@@H](C)C1 [BORRELIDIN] | 0.93 (≈ 0.0019 µM) | 0.88 (≈ 0.0018 µM) | 228 | 216 | 0.201 (≈ 0.41 µM)
CCN(CC)CCCC(C)Nc1ccnc2cc(Cl)ccc12 (stereo not given) [CHLOROQUINE] | – | – | – | – | 18.6 (≈ 58.1 µM)

Further lines, with some results ahead:

IC50 [4] [ng/mL] | IC50 [5] [ng/mL] | SMILES | selectivity ratio [1] | selectivity ratio [2] | IC50 [3] [µg/mL]
70 (≈ 0.0993 µM) | 168 (≈ 0.238 µM) | C[C@@H]1C[C@H](C)C[C@H](C)[C@@H](O)CC(=O)O[C@H]([C@@H]2CCC[C@H]2C(=O)OCc2cn(C34CC5CC(CC(C5)C3)C4)nn2)C/C=C/C=C(/C#N)[C@H](O)[C@@H](C)C1 | 16 | 39 | 2.7 (≈ 3.83 µM)
107 (≈ 0.184 µM) | 160 (≈ 0.275 µM) | C[C@@H]1C[C@H](C)C[C@H](C)[C@@H](O)CC(=O)O[C@H]([C@@H]2CCC[C@H]2C(=O)Sc2ccccc2)C/C=C/C=C(/C#N)[C@H](O)[C@@H](C)C1 | 6 | 9 | 0.98 (≈ 1.68 µM)
– | 13 (≈ 0.0232 µM) | C[C@@H]1C[C@H](C)C[C@H](C)[C@@H](O)CC(=O)O[C@H]([C@@H]2CCC[C@H]2C(=O)N[C@@H](C)C(=O)O)C/C=C/C=C(/C#N)[C@H](O)[C@@H](C)C1 | 4190 | – | –
140 (≈ 0.243 µM) | 200 (≈ 0.347 µM) | C[C@@H]1C[C@H](C)C[C@H](C)[C@@H](O)CC(=O)O[C@H]([C@@H]2CCC[C@H]2C(=O)N[C@@H](CO)C(=O)O)C/C=C/C=C(/C#N)[C@H](O)[C@@H](C)C1 | > 500 | > 714 | > 1000
580 (≈ 0.961 µM) | 810 (≈ 1.34 µM) | C[C@@H]1C[C@H](C)C[C@H](C)[C@@H](O)CC(=O)O[C@H]([C@@H]2CCC[C@H]2C(=O)N[C@@H](CC(N)=O)C(=O)O)C/C=C/C=C(/C#N)[C@H](O)[C@@H](C)C1 | > 124 | > 172 | > 1000
18 (≈ 0.0299 µM) | 12 (≈ 0.0199 µM) | CC[C@H](C)[C@H](NC(=O)[C@@H]1CCC[C@H]1[C@@H]1C/C=C/C=C(/C#N)[C@H](O)[C@@H](C)C[C@H](C)C[C@H](C)C[C@H](C)[C@@H](O)CC(=O)O1)C(=O)O | 5330 | 3200 | 64 (≈ 106 µM)
8 (≈ 0.015 µM) | 10 (≈ 0.0187 µM) | CCSC(=O)[C@@H]1CCC[C@H]1[C@@H]1C/C=C/C=C(/C#N)[C@H](O)[C@@H](C)C[C@H](C)C[C@H](C)C[C@H](C)[C@@H](O)CC(=O)O1 | 1340 | 1570 | 12.7 (≈ 23.8 µM)
167 (≈ 0.305 µM) | 280 (≈ 0.511 µM) | CCCSC(=O)[C@@H]1CCC[C@H]1[C@@H]1C/C=C/C=C(/C#N)[C@H](O)[C@@H](C)C[C@H](C)C[C@H](C)C[C@H](C)[C@@H](O)CC(=O)O1 | 12 | 20 | 3.4 (≈ 6.21 µM)
59 (≈ 0.108 µM) | 72 (≈ 0.131 µM) | CC(C)SC(=O)[C@@H]1CCC[C@H]1[C@@H]1C/C=C/C=C(/C#N)[C@H](O)[C@@H](C)C[C@H](C)C[C@H](C)C[C@H](C)[C@@H](O)CC(=O)O1 | 142 | 172 | 10.2 (≈ 18.6 µM)
163 (≈ 0.29 µM) | 170 (≈ 0.303 µM) | CCCCSC(=O)[C@@H]1CCC[C@H]1[C@@H]1C/C=C/C=C(/C#N)[C@H](O)[C@@H](C)C[C@H](C)C[C@H](C)C[C@H](C)[C@@H](O)CC(=O)O1 | 12 | 12 | 2 (≈ 3.56 µM)
130 (≈ 0.263 µM) | 130 (≈ 0.263 µM) | C[C@@H]1C[C@H](C)C[C@H](C)[C@@H](O)CC(=O)O[C@H]([C@@H]2CCC[C@H]2C(=O)O)CCCCC(C#N)[C@H](O)[C@@H](C)C1 (stereo not given in full) | 102 | 102 | –
77.7 (≈ 0.147 µM) | 39.2 (≈ 0.074 µM) | C=CCOC(=O)[C@@H]1CCC[C@H]1[C@@H]1C/C=C/C=C(/C#N)[C@H](O)[C@@H](C)C[C@H](C)C[C@H](C)C[C@H](C)[C@@H](O)CC(=O)O1 | 118 | 59.6 | 4.63 (≈ 8.74 µM)
